Test results taken from ChEMBL document CHEMBL3745621, “Synthesis and evaluation of gallocyanine dyes as potential agents for the treatment of Alzheimer's disease and related neurodegenerative tauopathies” (Eur J Med Chem, 2016).
Active and inactive are the calls of the source. The rule behind the calls is not given here.

Columns and labels:
[1] = biological target: Dickkopf-related protein 1/Low-density lipoprotein receptor-related protein 6 (Homo sapiens) (UniProt O94907+O75581); assay: Inhibition of DKK1/LRP6 (unknown origin) expressed in HEK293 cells assessed as inhibition of DKK1/LRP6 interaction at 100 uM after 2 hrs by immunofluorescence method; format: cell-based
Chain of Dickkopf-related protein 1/Low-density lipoprotein receptor-related protein 6 (Homo sapiens) (O75581 20-1613 partner limits assumed): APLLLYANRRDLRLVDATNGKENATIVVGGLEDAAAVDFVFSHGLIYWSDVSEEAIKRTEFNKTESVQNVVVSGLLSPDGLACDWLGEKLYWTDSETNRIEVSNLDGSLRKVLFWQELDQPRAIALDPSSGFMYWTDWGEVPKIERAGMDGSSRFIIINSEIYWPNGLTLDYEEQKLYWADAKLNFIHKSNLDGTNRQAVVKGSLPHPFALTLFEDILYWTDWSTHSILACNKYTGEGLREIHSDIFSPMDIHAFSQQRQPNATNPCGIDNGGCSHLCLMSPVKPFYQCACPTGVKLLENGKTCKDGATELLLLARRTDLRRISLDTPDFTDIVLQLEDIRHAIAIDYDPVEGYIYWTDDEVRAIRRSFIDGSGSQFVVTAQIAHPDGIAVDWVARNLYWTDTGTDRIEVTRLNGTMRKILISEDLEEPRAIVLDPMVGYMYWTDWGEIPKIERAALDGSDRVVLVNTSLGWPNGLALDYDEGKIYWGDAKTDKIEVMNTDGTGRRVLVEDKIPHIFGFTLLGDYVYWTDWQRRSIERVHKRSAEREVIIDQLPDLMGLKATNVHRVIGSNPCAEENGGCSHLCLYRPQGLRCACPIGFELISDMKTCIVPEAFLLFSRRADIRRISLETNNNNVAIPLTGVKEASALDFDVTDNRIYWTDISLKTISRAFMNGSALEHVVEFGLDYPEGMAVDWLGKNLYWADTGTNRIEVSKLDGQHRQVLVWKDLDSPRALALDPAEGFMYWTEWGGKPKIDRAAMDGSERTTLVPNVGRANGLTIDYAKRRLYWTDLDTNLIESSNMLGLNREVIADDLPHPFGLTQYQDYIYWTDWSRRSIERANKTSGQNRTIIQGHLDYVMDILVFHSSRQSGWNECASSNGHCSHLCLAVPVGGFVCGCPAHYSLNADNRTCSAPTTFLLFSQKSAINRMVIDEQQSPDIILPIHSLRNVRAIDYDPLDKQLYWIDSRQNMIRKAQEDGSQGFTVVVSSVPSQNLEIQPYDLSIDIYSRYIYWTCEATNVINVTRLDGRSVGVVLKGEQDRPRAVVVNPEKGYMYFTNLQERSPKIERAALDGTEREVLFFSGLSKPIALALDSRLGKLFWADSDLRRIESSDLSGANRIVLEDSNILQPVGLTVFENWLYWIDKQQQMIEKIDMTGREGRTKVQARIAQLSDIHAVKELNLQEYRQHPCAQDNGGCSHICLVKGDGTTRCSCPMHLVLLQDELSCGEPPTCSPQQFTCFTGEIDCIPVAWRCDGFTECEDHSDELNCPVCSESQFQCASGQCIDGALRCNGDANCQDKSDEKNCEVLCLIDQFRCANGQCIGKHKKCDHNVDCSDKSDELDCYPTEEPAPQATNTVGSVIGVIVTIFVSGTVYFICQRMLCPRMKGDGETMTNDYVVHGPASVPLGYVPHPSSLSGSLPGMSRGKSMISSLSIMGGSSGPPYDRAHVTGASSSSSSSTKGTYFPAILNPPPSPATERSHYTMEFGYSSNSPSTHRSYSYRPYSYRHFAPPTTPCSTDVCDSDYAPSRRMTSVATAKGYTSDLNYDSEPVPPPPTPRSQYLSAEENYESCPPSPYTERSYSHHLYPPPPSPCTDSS
Chain of Dickkopf-related protein 1/Low-density lipoprotein receptor-related protein 6 (Homo sapiens) (O94907 32-266 limits assumed): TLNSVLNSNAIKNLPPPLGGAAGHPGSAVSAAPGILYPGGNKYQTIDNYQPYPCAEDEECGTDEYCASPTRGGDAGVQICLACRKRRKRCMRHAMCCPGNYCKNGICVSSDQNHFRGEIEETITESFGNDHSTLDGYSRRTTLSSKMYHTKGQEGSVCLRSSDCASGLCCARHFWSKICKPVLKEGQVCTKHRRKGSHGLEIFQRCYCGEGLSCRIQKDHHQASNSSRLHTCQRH
In short: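 HEK-293 cells stably overexpressing LRP6, sub-confluent, incubated 2 h at 4 °C with DKK1 conditioned medium plus compound or DMSO. Fixed in 3% paraformaldehyde, blocked in PBS/0.1% BSA, stained with rabbit anti-DKK1 and Alexa488 secondary; DAPI nuclei. Surface DKK1 fluorescence quantified over 750 cells as % DKK1 binding; three independent experiments in duplicate.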

[2] = Cytotoxicity against mouse primary cortical neurons assessed as viable cells at 10 uM after 24 hrs by MTT assay; format: cell-based, Cerebral cortex neuron; settings: for viability at 24 h, 10 µM: primary cortical neurons, read-out: Activity
In short: (§1)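 Primary mouse cortical neurons seeded at 25,000 or 15,000 cells/well and grown 6 days at 37 °C, 5% CO2. Test compound was then added in fresh medium (final DMSO 0.1%) for 24 h at 37 °C. MTT (2.5 mg/ml in PBS) was added for 4 h. Formazan was extracted with isopropanol/HCl and absorbance read at 545 nm. Read-out is % viable cells.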

[3] = Cytotoxicity against mouse primary cortical neurons assessed viable cells at 100 uM after 24 hrs by MTT assay; format: cell-based, Cerebral cortex neuron; settings: for viability at 24 h, 100 µM: primary cortical neurons, read-out: Activity; in short: as §1
[4] = biological target: Dickkopf-related protein 1/Lrp6 (Mus musculus) (UniProt O54908+O88572); assay: Inhibition of DKK1-LRP6 interactions in mouse cortical neurons assessed as inhibition of prostaglandinJ2-induced tau phosphorylation at Ser396 residue at 10 uM for 1 hr by western bloting
Chain of Dickkopf-related protein 1/Lrp6 (Mus musculus) (O88572 whole entry, looked up, one chain of several): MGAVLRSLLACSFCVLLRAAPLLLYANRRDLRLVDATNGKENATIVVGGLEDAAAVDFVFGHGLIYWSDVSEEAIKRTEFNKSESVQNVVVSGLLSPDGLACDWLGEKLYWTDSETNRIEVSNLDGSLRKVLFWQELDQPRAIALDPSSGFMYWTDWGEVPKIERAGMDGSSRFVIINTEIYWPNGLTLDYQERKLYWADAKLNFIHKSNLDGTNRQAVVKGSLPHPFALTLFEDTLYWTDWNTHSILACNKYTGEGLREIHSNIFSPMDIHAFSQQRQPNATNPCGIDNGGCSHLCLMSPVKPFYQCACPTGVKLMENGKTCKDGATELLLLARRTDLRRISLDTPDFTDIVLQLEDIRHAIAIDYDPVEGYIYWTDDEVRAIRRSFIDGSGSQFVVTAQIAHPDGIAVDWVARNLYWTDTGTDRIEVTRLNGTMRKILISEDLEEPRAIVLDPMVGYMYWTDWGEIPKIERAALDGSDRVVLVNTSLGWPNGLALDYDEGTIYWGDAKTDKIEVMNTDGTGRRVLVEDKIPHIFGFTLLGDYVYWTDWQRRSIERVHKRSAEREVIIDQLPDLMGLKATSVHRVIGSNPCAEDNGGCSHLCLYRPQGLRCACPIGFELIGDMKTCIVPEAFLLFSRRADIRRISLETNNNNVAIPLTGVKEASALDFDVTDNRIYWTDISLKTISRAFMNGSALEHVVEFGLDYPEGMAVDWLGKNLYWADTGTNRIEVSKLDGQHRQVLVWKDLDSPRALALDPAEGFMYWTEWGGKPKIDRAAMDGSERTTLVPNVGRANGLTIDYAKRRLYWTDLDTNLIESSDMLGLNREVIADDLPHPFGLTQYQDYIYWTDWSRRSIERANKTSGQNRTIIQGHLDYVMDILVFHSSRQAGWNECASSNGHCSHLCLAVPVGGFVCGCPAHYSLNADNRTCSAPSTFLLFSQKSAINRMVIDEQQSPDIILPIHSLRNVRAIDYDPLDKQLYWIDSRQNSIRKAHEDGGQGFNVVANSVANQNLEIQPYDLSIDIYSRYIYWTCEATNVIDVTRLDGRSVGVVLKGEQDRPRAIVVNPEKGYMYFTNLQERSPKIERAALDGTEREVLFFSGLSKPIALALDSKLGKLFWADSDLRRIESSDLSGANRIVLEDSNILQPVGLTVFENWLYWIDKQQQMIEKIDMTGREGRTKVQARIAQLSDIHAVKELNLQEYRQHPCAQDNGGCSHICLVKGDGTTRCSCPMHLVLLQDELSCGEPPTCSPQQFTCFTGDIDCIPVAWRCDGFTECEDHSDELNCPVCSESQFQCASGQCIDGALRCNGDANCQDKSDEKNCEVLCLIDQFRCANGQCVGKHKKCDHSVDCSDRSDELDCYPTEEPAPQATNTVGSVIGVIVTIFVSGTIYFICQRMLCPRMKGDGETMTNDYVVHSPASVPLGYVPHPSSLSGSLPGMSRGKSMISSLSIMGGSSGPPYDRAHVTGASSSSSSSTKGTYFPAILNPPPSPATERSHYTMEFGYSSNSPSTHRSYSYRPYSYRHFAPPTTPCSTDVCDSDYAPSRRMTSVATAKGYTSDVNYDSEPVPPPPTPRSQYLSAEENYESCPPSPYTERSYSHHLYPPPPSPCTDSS
In short: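 Primary mouse cortical neurons treated 1 h at 37 °C with 20 µM PGJ2 plus compound or DMSO. Lysed at 4 °C in Tris/NaCl/EDTA/Triton buffer, pH 7.6, with protease and phosphatase inhibitors; protein measured by Bradford. SDS-PAGE western blot probed with anti-pSer396 tau (1:1000, overnight, 4 °C) and anti-actin; ECL detection. Densitometry normalized to actin; three independent experiments, mean SD.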

[5] = biological target: T1, Dickkopf-related protein 1 (Mus musculus, UniProt O54908); assay: Inhibition of mouse DKK1 assessed as inhibition of DKK1-alkaline phophatase binding to LRP5 transfected in HEK293 cells; format: cell-based
T1 sequence (O54908 whole entry): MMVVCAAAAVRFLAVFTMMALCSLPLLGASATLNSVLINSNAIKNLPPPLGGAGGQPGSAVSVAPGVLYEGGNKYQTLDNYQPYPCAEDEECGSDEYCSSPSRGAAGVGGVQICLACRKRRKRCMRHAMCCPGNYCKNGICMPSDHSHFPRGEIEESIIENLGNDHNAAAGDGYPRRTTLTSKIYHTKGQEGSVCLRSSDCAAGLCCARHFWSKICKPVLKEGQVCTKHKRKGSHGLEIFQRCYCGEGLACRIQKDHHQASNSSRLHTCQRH

SMILES	inhibition [1]	inhibition [4]	IC50 [5] [µM]	viability at 24 h, 10 µM [2] [%]	viability at 24 h, 100 µM [3] [%]	Activity ([2]; cerebral cortex neuron, 24 h, 10 µM) [%]	Activity ([3]; cerebral cortex neuron, 24 h, 100 µM) [%]
CN(C)c1ccc2nc3c(C(=O)O)cc(=O)c(O)c-3oc2c1 [listing 1 of 3 here]	–	–	–	–	–	100	100
CCCN(CCC)c1ccc2nc3c(C(=O)OC)cc(=O)c(O)c-3oc2c1	Active	–	–	100	100	–	–
CN(C)c1ccc2nc3c(C(=O)OCc4ccccc4)cc(=O)c(O)c-3oc2c1	Active	Active	–	100	100	–	–
CCOC(=O)c1cc(O)c(O)c2oc3cc(=[N+](C)C)ccc-3nc12	Active	–	–	100	100	–	–
CCCCOC(=O)c1cc(O)c(O)c2oc3cc(=[N+](C)C)ccc-3nc12	Active	–	–	100	100	–	–
CCCCOC(=O)c1cc(=O)c(O)c2oc3cc(N(CCC)CCC)ccc3nc1-2	Active	–	–	100	100	–	–
CCOC(=O)c1cc(O)c(O)c(O)c1 [ETHYLGALLATE]	Active	–	–	100	100	–	–
COCCOC(=O)c1cc(O)c(O)c2oc3cc(=[N+](C)C)ccc-3nc12	Active	–	–	100	100	–	–
CCCCCCOC(=O)c1cc(O)c(O)c2oc3cc(=[N+](C)C)ccc-3nc12	Active	–	–	100	100	–	–

Continued, in another order:

inhibition [1]	inhibition [4]	IC50 [5] [µM]	SMILES	viability at 24 h, 10 µM [2] [%]	viability at 24 h, 100 µM [3] [%]	Activity ([2]; cerebral cortex neuron, 24 h, 10 µM) [%]	Activity ([3]; cerebral cortex neuron, 24 h, 100 µM) [%]
Active	Active	–	CN(C)c1ccc2nc3ccc(=O)c(O)c-3oc2c1	100	100	–	–
Active	Active	–	CCCCOC(=O)c1cc(=O)c(O)c2oc3cc(N(C)C)ccc3nc1-2	100	100	–	–
Active	Active	–	CCOC(=O)c1cc(=O)c(O)c2oc3cc(N(C)C)ccc3nc1-2	100	100	–	–
Active	Active	–	COCCOC(=O)c1cc(=O)c(O)c2oc3cc(N(C)C)ccc3nc1-2	100	100	–	–
Active	Active	–	CCCCCCOC(=O)c1cc(=O)c(O)c2oc3cc(N(C)C)ccc3nc1-2	100	100	–	–
Active	Active	–	COC(=O)c1cc(=O)c(O)c2oc3cc(N(C)C)ccc3nc1-2	100	100	–	–
Active	–	–	CN(C)c1ccc2nc3c(O)cc(=O)cc-3oc2c1	100	100	–	–
Active	Active	–	CC(C)OC(=O)c1cc(=O)c(O)c2oc3cc(N(C)C)ccc3nc1-2	100	100	–	–
Active	–	–	Cc1cc(=O)cc2oc3cc(N(C)C)ccc3nc1-2	100	100	–	–
–	–	3	CN(C)c1ccc2nc3c(C(=O)O)cc(=O)c(O)c-3oc2c1 [listing 2 of 3 here]	100	100	–	–
Active	Active	–	CN(C)c1ccc2nc3c(C(=O)O)cc(=O)c(O)c-3oc2c1 [listing 3 of 3 here]	–	–	–	–
